The source of these data is ChEMBL document CHEMBL5705890, “Antitumor activity of an allosteric inhibitor of centromere-associated protein-E” (Proc Natl Acad Sci U S A, 2010).

Experiment [1] concerns the target T1, Centromere-associated protein E (Homo sapiens, UniProt Q02224). As to the kind of experiment: Inhibition of microtubule-stimulated ATPase activity of C-terminal 6-his-tagged CENP-E (2 to 340 residues)(unknown origin) expressed in Escherichia coli BL21(DE3) in presence of ATP. The procedure, abridged: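 Steady-state ATPase of CENP-E motor domain, residues 2–340 with C-terminal 6-His tag, expressed in E. coli BL21(DE3). Run at 1 nM enzyme, 500 μM ATP and 5 μM paclitaxel-stabilized microtubules in PEM25 (25 mM PIPES-K pH 6.8, 2 mM MgCl2, 1 mM EGTA) plus 10 μM paclitaxel. IC50 taken from concentration-response curves.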

Experiment [2] addresses T1, Centromere-associated protein E. As to the kind of experiment: Inhibition of ATPase activity of C-terminal 6-his-tagged CENP-E (2 to 340 residues)(unknown origin) expressed in Escherichia coli BL21(DE3) in presence of ATP.
For experiment [3] the target is unchanged. As to the kind of experiment: Uncompetitive-like binding affinity to C-terminal 6-his-tagged CENP-E (2 to 340 residues)(unknown origin) expressed in Escherichia coli BL21(DE3) assessed as apparent inhibition constant in presence of ATP. Conditions: read-out: Ki(app).
Experiment [4] has the same target. As to the kind of experiment: Uncompetitive binding affinity to microtubule-stimulated ATPase activity of C-terminal 6-his-tagged CENP-E (2 to 340 residues)(unknown origin) expressed in Escherichia coli BL21(DE3) assessed as apparent inhibition constant. Conditions: read-out: Ki(app). In short, it runs like this:
(§1)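 CENP-E motor domain (residues 2–340, C-terminal 6-his, from E. coli BL21(DE3)) run in MT-stimulated ATPase with 500 μM ATP, 5 μM paclitaxel-stabilized MT, 1 nM enzyme in PEM25 buffer, pH 6.8. Apparent Ki taken from the concentration-response curves with explicit correction for enzyme concentration.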

For experiment [5] the target is unchanged. As to the kind of experiment: Binding affinity to wild-type human CENP-E assessed as inhibition constant. The procedure, abridged:
as §1

The next experiment addresses Centromere protein E (Canis lupus familiaris, UniProt A0A8P0P634). Kind of experiment: Binding affinity to wild-type dog CENP-E assessed as inhibition constant.
In experiment [6] the target is Centromere-associated protein E (Mus musculus, UniProt Q6RT24). As to the kind of experiment: Binding affinity to wild-type mouse CENP-E assessed as inhibition constant.
In experiment [7] the target is Centromere-associated protein E (Homo sapiens, UniProt Q02224, I182L/K184T/T183A). As to the kind of experiment: Binding affinity to human CENP-E I182L/T183A/K184T mutant assessed as inhibition constant.
Experiment [8] deals with T1, Centromere-associated protein E. As to the kind of experiment: Competitive-like binding affinity to C-terminal 6-his-tagged CENP-E (2 to 340 residues)(unknown origin) expressed in Escherichia coli BL21(DE3) assessed as apparent inhibition constant in presence of ATP. Particulars: read-out: Ki(app).

T1 sequence (Q02224 whole entry, the tested form may be a part): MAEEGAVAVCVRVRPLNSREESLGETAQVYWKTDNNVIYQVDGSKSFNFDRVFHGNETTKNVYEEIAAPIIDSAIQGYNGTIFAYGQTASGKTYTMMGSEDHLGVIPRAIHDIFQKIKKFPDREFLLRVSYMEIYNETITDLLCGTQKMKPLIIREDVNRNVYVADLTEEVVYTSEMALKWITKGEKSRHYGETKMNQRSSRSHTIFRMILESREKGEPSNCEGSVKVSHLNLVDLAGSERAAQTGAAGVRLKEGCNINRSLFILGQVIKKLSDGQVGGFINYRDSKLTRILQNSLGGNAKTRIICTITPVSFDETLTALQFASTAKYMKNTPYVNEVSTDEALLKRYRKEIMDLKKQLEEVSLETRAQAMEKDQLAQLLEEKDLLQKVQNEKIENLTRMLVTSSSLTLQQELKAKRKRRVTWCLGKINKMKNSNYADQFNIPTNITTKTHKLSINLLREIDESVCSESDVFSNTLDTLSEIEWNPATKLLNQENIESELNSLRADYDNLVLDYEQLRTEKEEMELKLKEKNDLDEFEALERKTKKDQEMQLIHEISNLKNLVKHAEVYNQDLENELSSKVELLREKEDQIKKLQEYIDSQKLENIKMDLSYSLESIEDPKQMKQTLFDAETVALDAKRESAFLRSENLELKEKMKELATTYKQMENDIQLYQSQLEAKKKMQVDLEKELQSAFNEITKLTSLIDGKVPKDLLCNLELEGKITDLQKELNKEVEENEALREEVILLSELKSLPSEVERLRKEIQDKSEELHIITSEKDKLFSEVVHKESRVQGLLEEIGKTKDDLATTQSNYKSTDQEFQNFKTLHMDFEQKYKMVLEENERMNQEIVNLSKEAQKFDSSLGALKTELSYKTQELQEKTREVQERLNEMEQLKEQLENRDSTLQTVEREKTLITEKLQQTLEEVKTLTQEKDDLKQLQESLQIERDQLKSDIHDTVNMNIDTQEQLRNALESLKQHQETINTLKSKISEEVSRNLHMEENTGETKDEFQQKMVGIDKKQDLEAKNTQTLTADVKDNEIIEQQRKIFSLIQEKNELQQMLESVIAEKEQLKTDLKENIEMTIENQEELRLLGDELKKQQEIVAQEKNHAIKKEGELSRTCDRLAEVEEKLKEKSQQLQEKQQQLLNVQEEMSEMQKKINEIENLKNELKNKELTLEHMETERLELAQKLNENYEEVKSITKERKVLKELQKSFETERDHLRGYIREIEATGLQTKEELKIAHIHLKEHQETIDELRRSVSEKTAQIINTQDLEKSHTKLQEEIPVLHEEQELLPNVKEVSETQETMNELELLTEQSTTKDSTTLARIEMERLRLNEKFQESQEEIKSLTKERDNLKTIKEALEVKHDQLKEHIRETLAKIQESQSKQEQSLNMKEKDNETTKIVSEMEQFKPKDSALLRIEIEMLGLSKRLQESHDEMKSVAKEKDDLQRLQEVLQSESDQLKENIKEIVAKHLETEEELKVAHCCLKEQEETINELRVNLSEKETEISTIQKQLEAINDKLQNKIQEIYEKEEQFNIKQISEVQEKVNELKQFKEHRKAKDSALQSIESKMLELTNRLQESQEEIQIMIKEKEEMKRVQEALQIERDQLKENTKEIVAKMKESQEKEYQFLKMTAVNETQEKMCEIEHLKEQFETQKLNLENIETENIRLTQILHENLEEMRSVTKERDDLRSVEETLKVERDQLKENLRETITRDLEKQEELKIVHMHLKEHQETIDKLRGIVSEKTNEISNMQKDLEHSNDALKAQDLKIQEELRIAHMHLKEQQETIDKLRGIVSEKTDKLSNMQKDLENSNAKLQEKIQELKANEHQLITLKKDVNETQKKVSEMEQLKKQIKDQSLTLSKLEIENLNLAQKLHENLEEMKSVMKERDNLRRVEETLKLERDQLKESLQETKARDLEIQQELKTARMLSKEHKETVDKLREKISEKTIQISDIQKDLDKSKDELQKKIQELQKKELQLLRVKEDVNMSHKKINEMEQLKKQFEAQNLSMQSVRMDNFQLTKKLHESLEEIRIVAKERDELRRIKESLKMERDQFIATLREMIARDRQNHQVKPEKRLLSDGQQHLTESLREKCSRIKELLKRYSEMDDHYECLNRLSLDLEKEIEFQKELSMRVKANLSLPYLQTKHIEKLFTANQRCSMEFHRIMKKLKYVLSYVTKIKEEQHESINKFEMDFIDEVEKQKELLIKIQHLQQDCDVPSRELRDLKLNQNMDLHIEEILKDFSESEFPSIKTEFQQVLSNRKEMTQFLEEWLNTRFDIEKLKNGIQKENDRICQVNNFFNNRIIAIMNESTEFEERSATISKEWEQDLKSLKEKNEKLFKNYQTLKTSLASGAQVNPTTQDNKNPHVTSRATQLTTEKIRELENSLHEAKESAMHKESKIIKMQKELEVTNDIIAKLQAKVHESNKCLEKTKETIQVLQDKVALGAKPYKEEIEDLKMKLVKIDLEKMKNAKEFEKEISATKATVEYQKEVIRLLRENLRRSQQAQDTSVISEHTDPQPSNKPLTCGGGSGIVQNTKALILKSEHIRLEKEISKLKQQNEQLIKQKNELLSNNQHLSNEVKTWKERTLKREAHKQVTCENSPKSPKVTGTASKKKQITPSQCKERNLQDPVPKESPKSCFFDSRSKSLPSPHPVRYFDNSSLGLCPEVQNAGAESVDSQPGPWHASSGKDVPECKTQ
Chain of Centromere-associated protein E (Homo sapiens, UniProt Q02224, I182L/K184T/T183A) (Q02224 whole entry I182L/T183A/K184T, the tested form may be a part): as the sequence (Q02224 whole entry, the tested form may be a part) above, with I182L, T183A, K184T counted along it
Chain of Centromere protein E (A0A8P0P634 whole entry): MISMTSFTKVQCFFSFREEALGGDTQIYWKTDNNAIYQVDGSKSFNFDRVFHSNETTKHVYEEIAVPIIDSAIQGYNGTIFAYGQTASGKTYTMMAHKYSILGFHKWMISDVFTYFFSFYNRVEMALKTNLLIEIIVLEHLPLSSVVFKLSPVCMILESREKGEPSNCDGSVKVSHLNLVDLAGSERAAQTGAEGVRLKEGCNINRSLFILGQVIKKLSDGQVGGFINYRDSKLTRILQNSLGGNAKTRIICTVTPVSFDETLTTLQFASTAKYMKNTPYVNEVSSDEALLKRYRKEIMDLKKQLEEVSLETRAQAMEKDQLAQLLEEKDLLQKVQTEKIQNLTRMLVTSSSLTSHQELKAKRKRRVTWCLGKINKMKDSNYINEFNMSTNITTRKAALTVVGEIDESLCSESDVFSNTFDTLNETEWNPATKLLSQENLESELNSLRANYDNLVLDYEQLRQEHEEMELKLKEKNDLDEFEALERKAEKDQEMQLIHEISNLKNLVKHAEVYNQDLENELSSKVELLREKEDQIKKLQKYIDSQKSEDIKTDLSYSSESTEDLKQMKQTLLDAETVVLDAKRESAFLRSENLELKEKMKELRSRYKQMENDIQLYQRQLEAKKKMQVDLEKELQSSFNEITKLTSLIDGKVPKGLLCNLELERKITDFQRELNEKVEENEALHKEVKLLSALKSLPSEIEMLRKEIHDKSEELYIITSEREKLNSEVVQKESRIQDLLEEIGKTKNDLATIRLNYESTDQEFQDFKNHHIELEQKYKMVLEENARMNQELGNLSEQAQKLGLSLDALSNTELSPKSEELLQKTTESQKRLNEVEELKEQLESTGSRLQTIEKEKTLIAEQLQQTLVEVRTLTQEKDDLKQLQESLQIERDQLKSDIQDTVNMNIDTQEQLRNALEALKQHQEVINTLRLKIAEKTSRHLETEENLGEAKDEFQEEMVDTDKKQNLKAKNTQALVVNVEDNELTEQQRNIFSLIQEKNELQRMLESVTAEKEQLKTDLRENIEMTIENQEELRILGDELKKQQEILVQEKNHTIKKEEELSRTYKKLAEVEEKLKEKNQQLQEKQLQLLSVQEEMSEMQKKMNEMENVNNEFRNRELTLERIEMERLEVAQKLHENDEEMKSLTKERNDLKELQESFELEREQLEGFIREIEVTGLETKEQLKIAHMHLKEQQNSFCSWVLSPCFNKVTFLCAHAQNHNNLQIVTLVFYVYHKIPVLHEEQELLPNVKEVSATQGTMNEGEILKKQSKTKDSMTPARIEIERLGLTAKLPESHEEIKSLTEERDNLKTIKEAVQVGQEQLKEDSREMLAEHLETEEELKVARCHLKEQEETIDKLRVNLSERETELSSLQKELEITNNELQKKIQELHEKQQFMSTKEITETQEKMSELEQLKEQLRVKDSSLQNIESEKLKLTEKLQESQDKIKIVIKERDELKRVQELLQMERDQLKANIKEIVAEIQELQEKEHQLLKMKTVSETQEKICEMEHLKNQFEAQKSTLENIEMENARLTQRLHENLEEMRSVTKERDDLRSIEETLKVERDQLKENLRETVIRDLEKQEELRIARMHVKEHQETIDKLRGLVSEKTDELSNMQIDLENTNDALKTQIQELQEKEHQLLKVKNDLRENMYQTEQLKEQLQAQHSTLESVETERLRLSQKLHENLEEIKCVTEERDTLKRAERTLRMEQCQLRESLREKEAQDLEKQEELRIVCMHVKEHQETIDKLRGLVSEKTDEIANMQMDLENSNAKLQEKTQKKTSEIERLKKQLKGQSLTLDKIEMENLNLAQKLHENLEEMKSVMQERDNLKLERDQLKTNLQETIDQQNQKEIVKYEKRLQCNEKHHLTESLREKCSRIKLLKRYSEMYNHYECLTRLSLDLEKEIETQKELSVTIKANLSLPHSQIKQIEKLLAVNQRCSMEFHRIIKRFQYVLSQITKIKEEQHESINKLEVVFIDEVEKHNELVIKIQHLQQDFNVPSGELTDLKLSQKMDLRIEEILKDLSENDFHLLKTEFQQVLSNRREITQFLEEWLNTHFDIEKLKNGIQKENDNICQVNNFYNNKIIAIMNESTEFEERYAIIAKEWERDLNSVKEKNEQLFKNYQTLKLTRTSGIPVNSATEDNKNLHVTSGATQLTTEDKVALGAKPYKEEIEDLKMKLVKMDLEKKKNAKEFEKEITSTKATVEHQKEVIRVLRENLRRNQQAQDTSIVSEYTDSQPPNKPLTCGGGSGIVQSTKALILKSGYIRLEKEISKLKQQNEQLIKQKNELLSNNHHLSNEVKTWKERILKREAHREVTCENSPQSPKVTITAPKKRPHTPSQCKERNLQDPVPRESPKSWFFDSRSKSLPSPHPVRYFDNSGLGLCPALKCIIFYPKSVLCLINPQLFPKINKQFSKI

Turning to `Cc1cccn2cc(-c3ccc(C[C@@H](CCO)NC(=O)c4ccc(OC(C)C)c(C#N)c4)cc3)nc12`, the results for the IC50 in experiment [1] and in experiment [2] were 3.7 nM and 7.37 µM, respectively. Moreover, the Ki in experiment [3] was found to be 4.2 nM; in [4] it was 4.7 nM.

As to `CNC(=O)C(Cc1ccc(C(=O)c2ccccc2)cc1)NC(=O)c1ccc(OC(C)C)c(Cl)c1` (stereo not given), the Ki worked out at 4.2 nM in [5]; 2.4 nM at Centromere protein E; 89 nM in experiment [6]; 73 nM in [7]; 4.4 µM in experiment [8]. For the same molecule, the half-maximal inhibitory concentration (IC50) in experiment [1] was 550 nM.

What is called IC50 is the concentration needed to halve the response being measured.
